The record followed here is article PMC5558615 (ChemMedChem, 2015).

Positions count from the first letter of the chain named.

In assay [1] the target is T1, saposin B (sapB) (Homo sapiens, UniProt P07602, E263A).
T1 sequence (P07602 195-273 E263A): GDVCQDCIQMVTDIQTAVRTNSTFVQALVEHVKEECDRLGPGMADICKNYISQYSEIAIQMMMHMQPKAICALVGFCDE
Nature of the assay: ITC, two sets of independent sites fit. In kind it is binding. On the technique in general: ITC needs no label: the signal is the heat of the interaction.

The target in assay [2] is T2, saposin B (sapB) (Homo sapiens, UniProt P07602).
T2 sequence (P07602 195-273): T1 sequence (P07602 195-273 E263A) with A69E
As to the kind of experiment: ITC, two sets of independent sites fit. In kind it is binding. The procedure, abridged: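 Ligand-into-buffer control titrations were used in the analysis. Integrated heats were plotted against the ligand/sapB dimer molar ratio and fitted to two independent site sets. Strong-site parameters were reported; for the weak set, only n2·K2·ΔH2.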

For a further assay, the target named is saposin B. Nature of the assay: crystal structure.

Take `CCN(CC)CCC[C@@H](C)Nc1ccnc2cc(Cl)ccc12` [chloroquine]: the dissociation constant (Kd) on saposin B (sapB) [1] is 23.1 µM; at saposin B (sapB) [2], 31.8 µM. Molecule saposin B (natural protein) had a stoichiometry N with saposin B of 2.

What is called Kd is the equilibrium constant for the complex coming apart. A high value points to a looser complex. By stoichiometry N is commonly meant a count of units in the complex or per binding partner.
